Results reported in the EternaBench riboswitch data.

Test system: MS2 coat protein
Assay: apparent Kd, MS2 coat protein; higher = weaker binding; RNA-MaP array; FMN 200 µM where present
In short: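 Binding was read on Illumina sequencing-chip clusters where stalled E. coli RNA polymerase had transcribed each design. A titration of SNAP-549-labelled MS2 coat protein began at 0.7 or 1.5 nM and doubled to 3 µM, once without ligand and once with constant ligand, in 100 mM Tris-HCl pH 7.5, 80 mM KCl, 4 mM MgCl2, BSA, DTT, yeast tRNA and Tween-20. The apparent Kd is the median of filtered per-cluster binding-curve fits, based on green signal normalised to red-channel RNA signal and control-cluster median Fmax.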

[1] = designed as: OFF switch for flavin mononucleotide, no ligand
[2] = ligand present: flavin mononucleotide, designed as: OFF switch for flavin mononucleotide
[3] = designed as: ON switch for flavin mononucleotide, no ligand
[4] = ligand present: flavin mononucleotide, designed as: ON switch for flavin mononucleotide

Row | Sequence | apparent Kd [1] | apparent Kd [2] | apparent Kd [3] | apparent Kd [4]
1 | AUCGAACAUGAGGAUCACCCAUGUUAGGAUAUUGGAUAGCGCGCUGGUGUAGUGUAUCCAAGAAGGGACUGGUG | 66.5 nM | 101 nM |  | 
2 | AUCGUGCAGCUUUGCUGUACGCGUACAUGAGGAUCACCCAUGUAGGAUAUGGUAGGCAAAGCUUACUAGAAGGAUAUAGUGAUC | 61.9 nM | 54 nM |  | 
3 | AUCGUUGGAGGAUAUGCUUGGAAAAAAAAAAAAAAAAAAAAACAUGAGGAUCACCCAUGUAGAAGGUCAAUGGA | 52.6 nM | 47.2 nM |  | 
4 | AUCUUGUCAGGAUAUCUGACAAGUGACUUCGGUCACAGUUCAGAGAAGGUACAUGAGGAUCACCCAUGUAGAAC | 17.4 nM | 18.6 nM |  | 
5 | AUGACUCUAGGAUAUUAGCGGGCCUACAUGAGGAUCACCCAUGUCGUGUCGCGGGUAUGCUGAGAAGGAGAGCACA | 14.2 nM | 17.9 nM |  | 
6 | AUGCCUUAUGUAGGAUAUGCAUAGAGUUGCUAUGCAGAAGGACAUGAGGAUCACCCAUGUAUGUAUACCUUACAAAUCUAGCAU | 38.6 nM | 230 nM |  | 
7 | AUGCCUUAUGUAGGAUAUGCAUAGCGUUGCUAUGCAGAAGGACAUGAGGAUCACCCAUGUAUGUAUUCCAUACAUAUCUGGCAU | 26.8 nM | 343 nM |  | 
8 | AUGCUCGUGUGAGGAUAUGCCGCCGUUUCGGCUGCAGAAGGUGCUACGUUACAUGAGGAUCACCCAUGUCUCUGUUGUUUCGUG |  |  | 24.4 nM | 25.5 nM
9 | AUGCUUCUCUCAGGAUAUUACAACAUGAGGAUCACCCAUGUACAUGACAUGACGAUCACGCAUGUUAAGAAGGGAGAGAAGCAU | 718 nM | 583 nM |  | 
10 | AUGGAUACCACAGGAUAUGCCCGGGAUACCCGGGCAGAAGGGUGGUCCAUCCUAUGUAAAUACAUGAGGAUCACCCAUGUGUCC |  |  | 351 nM | 257 nM
11 | AUGGAUAUCACAGGAUAUGCUAAGGAUACCUUAGCAGAAGGGUGAUCCAUCCUAUGGCUGCACAUGAGGAUCACCCAUGUGUCC |  |  | 124 nM | 11.8 nM
12 | AUGGCGACGUAGAAGGGUGACAUGAGGAUCACCCAUGUGCCGAUACUUCUCGAGAUGUGUCGGCCACAGGAUAUACGUACCAUC |  |  | 52.3 nM | 58.3 nM
13 | AUGUCGCACCAGAAGGGUCAACCAAUAAAUUAGACAGGAUAUGGGCGAUAAGUAUGUCGCGACAUGAGGAUCACCCAUGUCCGG |  |  | 11.6 nM | 5.95 nM
14 | AUGUCUCUAGGAUAUUAGCGGAUCUACAUGAGGAUCACCCAUGUCGUGUCGCAGAUGUGCUGAGAAGGAGAGCACA | 15.2 nM | 19 nM |  | 
15 | AUGUGACGGUGCGCAUGUGGACGGAGAAGGCAGACAUGAGGAUCACCCAUGUGAGCCUGCUAUUCUGAGGAUAUCCGUUCGCAC | 31.7 nM | 158 nM |  | 
16 | AUGUGGUGCGUAGGAUAUCAUUGAGGGUCACCCUGAGAAGGACGUGAGGACAUGAGGAUCACCCAUGUGGAUCACCCAUGUCAU | 245 nM | 288 nM |  | 
17 | AUGUUACAUGAGGAUCACCCAUGUGAGGAUAUGUGUACCGGUAAAAAAGUGUUUGGCCACAGAAGGCAUUUGGG | 44.5 nM | 84.5 nM |  | 
18 | AUUAAGUGAGGAUAUACAAGAUCGCUUACCGCCAAAGGCGGACAUGAGGAUCACCCAUGUAGAAGGCACAAAUU | 45.7 nM | 270 nM |  | 
19 | AUUAAUUAAUUAAUACAUGAGGAUCACCCAUGUAAUAAGAUCUAGGAUAUCAGCUCGAUUAGAGCUGAGAAGGAGAUCACAUGU |  |  | 46.8 nM | 39.5 nM
20 | AUUACAUGAGGAUCACCCAUGUACGGCACGUUUCAAAACACUGAGGAUAUACGAUAUGUAGGAACGUAGAAGGCAGUGGGUGCA |  |  | 99.7 nM | 34 nM
21 | AUUAUGUUAGGAUAUGCUUAUGGUGGAUAGUCCAAUAUGAUGCAGAAGGGACAUGAGGAUCACCCAUGUACUGA | 24.9 nM | 27.3 nM |  | 

Row | Sequence | apparent Kd [1] | apparent Kd [2] | apparent Kd [3] | apparent Kd [4]
22 | AUUAUUAUAAAUUUGGCAAGAAUCAGAAGGCGUUACAUGAGGAUCACCCAUGUUUUGUAUAGUAACGAGGAUAUGAUAUGGAAA | 17 nM | 12.9 nM |  | 
23 | AUUCCUAAUGUUAGGAUAUGCGACGGGUGACCGUUGCAGAAGGAACAUGAGGAUCACCCAUGUUUAAUAAAAUC | 17.3 nM | 111 nM |  | 
24 | AUUCCUCCUGUGAGGAUAUGCGUUUCGCACUCGUCGCAGAAGGCACAUGAGGAUCACCCAUGUGAGUUACCAAA | 14.8 nM | 20 nM |  | 
25 | AUUGACUGAGGAUAUUGUACUGCUGACAUGAGGAUCACCCAUGUAUGCUAACUCGGCCGUCGAGAAGGCAGUAAUG | 39 nM | 27.3 nM |  | 
26 | AUUGUAAUGUCAGGAUAUAUUAUAUUUUACAUAGUAGAAGGGAUAAUUAUACUCAUGUACAUGAGGAUCACCCAUGUUAAAUAU |  |  | 179 nM | 29.6 nM
27 | AUUGUAUAGGAAGGAUAUAGAAUAUUAUUUUAACAUGAGGAUCACCCAUGUAACCUUAUGUGUAGCUAGAAGGUCCAUUUAUUA | 99.6 nM | 150 nM |  | 
28 | AUUGUAUAGGAAGGAUAUAGAAUAUUAUUUUAACAUGAGGAUCACCCAUGUAACCUUAUGUGUAGCUAGAAGGUCCAUUUGUUA | 248 nM | 302 nM |  | 
29 | AUUUAUGGCCAGAAGGACAUGAGGAUCACCCAUGUAGGAUAUGGACGAUUUUGCUCGGCGGUUUUUUUAGGAAGCACCGGUGGU |  |  | 12.4 nM | 7.14 nM
30 | AUUUGAAGGUAGAAGGGUGACAUGAGGAUCACCCAUGUGCGAGCAUCGGACGAAGAUGGCUCGCCACAGGAUAUACCUUCAAAU |  |  | 36.7 nM | 46.3 nM
31 | AUUUUAAAGGGAGGAUAUACAUGAGGAUCACCCAUGUAAACAUGAGGAUCACCCUUGUAAACAAUGUAGAAGGCCUAAAUCUAU | 13 nM | 16.1 nM |  | 
32 | AUUUUAAUAUAGGAUAUCGAAUUUAUUAAUUAUCGAGAAGGAUAAACAUGAGGAUCACCCAUGUGGUAUCAUGG | 210 nM | 274 nM |  | 
33 | AUUUUGUCAGGAUAUGAGUAGUAGGACGAAAGUGUUAUUAUUUAGAAGGGACAUGAGGAUCACCCAUGUUCCUC | 12.7 nM | 16.2 nM |  | 
34 | AUUUUUAAGGUAGGAUAUAGUAUAAUGGUUUAAUUAGAAGGAUCUCACAUGAGGAUCACCCAUGUAAUAGGAUUACCCAUGUAU | 38.8 nM | 26.8 nM |  | 
35 | AUUUUUUGUCAUGUACAUGAGGAACAUGAGGAUCACCCAUGUAGAAGGAAUUUUUUUAAGUUUAGUUAGGAUAUACAUAUAUUU | 53.9 nM | 30 nM |  | 
36 | CAAAACAUCUCCGUGUUUGUCGAACAUGAGGAUCACCCAUGUAGAAGGCAUCGCGCGACGCGGGAUGAGGAUAUACGCUGGAUG | 6.18 nM | 15.3 nM |  | 
37 | CAAAACGAGGCAGGAUAUCAAUACAUGAGGAUCACCCAUGUGUGACGUAGGCCGGUCUUCGUGACUGAGAAGGGUCUCUAGUUA | 11 nM | 40.5 nM |  | 
38 | CAAAGGGAAGGAUAUACAUCAGGCGACCUGGUGGGCACCUAACAUGAGGAUCACCCAUGUAGAAGGUCCAGGGA | 22.4 nM | 14.9 nM |  | 
39 | CAAAGGUGAGGAUAUACAUAACUAUGACGAAAGUCAUAAACACAUGAGGAUCACCCAUGUAGAAGGCACCACAA | 26.3 nM | 37.9 nM |  | 
40 | CAACCACAUGAGGAUCACCCAUGUGAGGAUAUGAUACUAUGUACUUCGGUACAUAGUAUCAGAAGGCACAGGUG | 82 nM | 73.4 nM |  | 
41 | CAAUUGGCACAGAAGGGUGACAUGAGGAUCACCCAUGUAGCGUGGUACUCAGGAGGAACCACGCCACAGGAUAUGUGCGGGCAC |  |  | 30.3 nM | 38.8 nM
42 | CAAUUUAUAACAGGAUAUACAAUACAAUGAUUAGUAGAAGGGUUUAAUACAUGAGGAUCACCCAUGUCAUGUGUCAUAAUAACC | 34.3 nM | 24.9 nM |  | 
